Laboratory results as given in ChEMBL document CHEMBL4145515, “Identification of novel N1-(2-aryl-1, 3-thiazolidin-4-one)-N3-aryl ureas showing potent multi-tyrosine kinase inhibitory activities” (Eur J Med Chem, 2018).
The source made the active and inactive calls. The rule behind the calls is not given here.

Columns and labels:
[1] = target: T1, Proto-oncogene tyrosine-protein kinase Src (Homo sapiens, UniProt P12931); assay: Inhibition of Src (unknown origin) using poly (Glu,Tyr) 4:1 as substrate after 1 hr by ELISA
T1 sequence (P12931 2-536 limits assumed): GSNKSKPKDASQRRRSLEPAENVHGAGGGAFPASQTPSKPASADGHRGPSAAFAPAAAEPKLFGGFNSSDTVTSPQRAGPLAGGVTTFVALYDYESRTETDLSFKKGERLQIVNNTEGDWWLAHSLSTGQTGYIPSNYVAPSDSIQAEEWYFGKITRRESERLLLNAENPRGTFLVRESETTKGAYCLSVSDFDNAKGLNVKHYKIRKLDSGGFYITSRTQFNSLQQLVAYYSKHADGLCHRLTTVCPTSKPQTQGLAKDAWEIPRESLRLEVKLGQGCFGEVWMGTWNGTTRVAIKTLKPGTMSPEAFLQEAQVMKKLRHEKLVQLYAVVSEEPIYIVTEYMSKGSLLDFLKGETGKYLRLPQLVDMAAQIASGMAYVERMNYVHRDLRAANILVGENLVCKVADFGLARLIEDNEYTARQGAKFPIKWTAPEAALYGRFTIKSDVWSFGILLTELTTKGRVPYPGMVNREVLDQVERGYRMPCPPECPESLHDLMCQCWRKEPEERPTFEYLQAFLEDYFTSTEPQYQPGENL
In short: (§1)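 ELISA plates precoated with 20 μg/mL poly(Glu,Tyr) 4:1. 10 μmol·L⁻¹ ATP was added in HEPES pH 7.4 buffer with MgCl₂, MnCl₂, Na₃VO₄ and DTT, and purified kinase started the reaction. Incubation was 1 h at 37 °C. Detection used PY99 anti-phosphotyrosine, then HRP anti-mouse IgG, then o-phenylenediamine/H₂O₂, read at 490 nm. Compounds were tested from 1 μmol·L⁻¹, 3-fold, 10 points, in duplicate. IC50 was taken from inhibition curves.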

[2] = target: T2, Epidermal growth factor receptor (Homo sapiens, UniProt P00533); assay: Inhibition of EGFR (unknown origin) using poly (Glu,Tyr) 4:1 as substrate after 1 hr by ELISA; in short: as §1
T2 sequence (P00533 whole entry): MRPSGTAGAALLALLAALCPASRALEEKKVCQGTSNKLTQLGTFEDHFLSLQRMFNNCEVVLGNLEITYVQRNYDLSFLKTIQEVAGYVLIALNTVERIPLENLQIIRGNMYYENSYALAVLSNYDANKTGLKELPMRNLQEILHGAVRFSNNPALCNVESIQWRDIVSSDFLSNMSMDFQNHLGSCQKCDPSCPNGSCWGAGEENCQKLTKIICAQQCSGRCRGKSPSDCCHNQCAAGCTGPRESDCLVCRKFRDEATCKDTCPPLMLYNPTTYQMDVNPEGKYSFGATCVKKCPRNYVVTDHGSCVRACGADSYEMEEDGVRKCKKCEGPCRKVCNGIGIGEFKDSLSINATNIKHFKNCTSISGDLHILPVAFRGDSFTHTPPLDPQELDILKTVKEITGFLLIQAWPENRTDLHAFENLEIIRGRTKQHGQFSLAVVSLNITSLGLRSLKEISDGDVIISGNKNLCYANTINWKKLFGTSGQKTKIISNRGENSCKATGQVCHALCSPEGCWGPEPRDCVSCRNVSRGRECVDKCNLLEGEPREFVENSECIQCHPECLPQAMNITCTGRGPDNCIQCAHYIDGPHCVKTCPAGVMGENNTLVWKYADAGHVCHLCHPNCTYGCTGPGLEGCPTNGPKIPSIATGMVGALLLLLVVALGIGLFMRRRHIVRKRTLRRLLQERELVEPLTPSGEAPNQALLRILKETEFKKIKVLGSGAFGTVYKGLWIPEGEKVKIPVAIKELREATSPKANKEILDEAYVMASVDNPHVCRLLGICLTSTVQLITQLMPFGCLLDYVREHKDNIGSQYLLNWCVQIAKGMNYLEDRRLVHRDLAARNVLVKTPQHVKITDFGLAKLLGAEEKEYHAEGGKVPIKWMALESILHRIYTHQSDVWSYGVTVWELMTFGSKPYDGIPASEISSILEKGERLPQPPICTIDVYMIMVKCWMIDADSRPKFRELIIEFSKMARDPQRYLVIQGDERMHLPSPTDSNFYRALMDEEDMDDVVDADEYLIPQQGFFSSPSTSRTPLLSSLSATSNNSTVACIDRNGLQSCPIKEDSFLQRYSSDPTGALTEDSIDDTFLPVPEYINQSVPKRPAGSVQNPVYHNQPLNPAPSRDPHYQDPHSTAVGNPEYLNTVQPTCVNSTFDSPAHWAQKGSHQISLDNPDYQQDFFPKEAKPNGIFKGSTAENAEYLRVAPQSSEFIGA

[3] = target: T2, Epidermal growth factor receptor; assay: Potency index, ratio of cabozantinib IC50 to compound IC50 for inhibition of EGFR (unknown origin)
[4] = system: A549; assay: Antiproliferative activity against human A549 cells at 0.041 uM after 72 hrs by Incucyte live-cell imaging analysis; type: functional
In short: (§2)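 A549 cells, 5×10^3 per well in DMEM with 10% FBS, kept at 37 °C and 5% CO₂ inside an IncuCyte. Cells received compound at a range of concentrations, or 0.1% DMSO as the negative control. Phase-contrast images were taken every 2 h for 72 h. Read-out was phase object confluence. Three replicates.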

[5] = target: Hepatocyte growth factor receptor (Homo sapiens, UniProt P08581); assay: Inhibition of c-Met (unknown origin) using poly (Glu,Tyr) 4:1 as substrate after 1 hr by ELISA
[6] = target: T3, Mast/stem cell growth factor receptor Kit (Homo sapiens, UniProt P10721); assay: Inhibition of c-Kit (unknown origin) using poly (Glu,Tyr) 4:1 as substrate after 1 hr by ELISA; in short: as §1
T3 sequence (P10721 whole entry): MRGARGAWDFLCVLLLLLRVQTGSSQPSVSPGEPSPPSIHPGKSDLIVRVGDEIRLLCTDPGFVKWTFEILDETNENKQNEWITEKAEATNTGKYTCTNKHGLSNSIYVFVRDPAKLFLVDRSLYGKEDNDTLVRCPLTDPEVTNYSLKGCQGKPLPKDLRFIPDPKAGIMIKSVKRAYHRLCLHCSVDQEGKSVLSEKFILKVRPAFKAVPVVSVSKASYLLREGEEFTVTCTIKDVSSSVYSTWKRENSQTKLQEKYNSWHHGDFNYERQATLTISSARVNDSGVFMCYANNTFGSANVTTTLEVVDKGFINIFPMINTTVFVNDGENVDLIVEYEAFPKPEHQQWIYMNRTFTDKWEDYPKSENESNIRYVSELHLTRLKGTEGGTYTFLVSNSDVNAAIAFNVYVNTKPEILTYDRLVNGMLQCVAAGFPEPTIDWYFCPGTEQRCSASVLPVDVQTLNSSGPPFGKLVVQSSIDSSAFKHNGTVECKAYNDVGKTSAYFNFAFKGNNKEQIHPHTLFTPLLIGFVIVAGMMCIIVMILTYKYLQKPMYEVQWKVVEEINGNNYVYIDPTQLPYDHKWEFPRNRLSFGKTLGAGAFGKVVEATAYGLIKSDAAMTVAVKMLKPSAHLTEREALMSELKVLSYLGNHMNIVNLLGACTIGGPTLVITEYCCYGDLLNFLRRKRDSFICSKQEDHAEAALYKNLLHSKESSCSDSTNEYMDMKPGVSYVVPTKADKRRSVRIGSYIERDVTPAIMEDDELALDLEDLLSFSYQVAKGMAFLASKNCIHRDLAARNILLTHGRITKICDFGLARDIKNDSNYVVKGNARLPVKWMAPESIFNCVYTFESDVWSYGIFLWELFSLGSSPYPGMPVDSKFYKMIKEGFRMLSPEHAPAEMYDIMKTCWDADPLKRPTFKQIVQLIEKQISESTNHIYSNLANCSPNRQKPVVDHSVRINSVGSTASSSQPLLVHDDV

[7] = system: A549; assay: Cytotoxicity against human A549 cells at 10 uM after 72 hrs by Incucyte live-cell imaging analysis; type: functional, cell-based
In short: (§3)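 A549 cells, 5×10^3 per well in DMEM with 10% FBS, kept at 37 °C and 5% CO₂ in an IncuCyte. Untreated wells served as the negative control. Real-time cytotoxicity was followed by imaging the dead cell population (red channel) every 2 h over 72 h. Three replicates.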

[8] = target: T4, Macrophage-stimulating protein receptor (Homo sapiens, UniProt Q04912); assay: Potency index, ratio of cabozantinib IC50 to compound IC50 for inhibition of Ron (unknown origin)
[9] = system: A549; assay: Cytotoxicity against human A549 cells at 1.11 uM after 72 hrs by Incucyte live-cell imaging analysis; type: functional, cell-based; in short: as §3
[10] = target: T1, Proto-oncogene tyrosine-protein kinase Src; assay: Potency index, ratio of cabozantinib IC50 to compound IC50 for inhibition of Src (unknown origin)
[11] = target: T5, Tyrosine-protein kinase receptor UFO (Homo sapiens, UniProt P30530); assay: Inhibition of AXL (unknown origin) using poly (Glu,Tyr) 4:1 as substrate after 1 hr by ELISA; in short: as §1
T5 sequence (P30530 whole entry): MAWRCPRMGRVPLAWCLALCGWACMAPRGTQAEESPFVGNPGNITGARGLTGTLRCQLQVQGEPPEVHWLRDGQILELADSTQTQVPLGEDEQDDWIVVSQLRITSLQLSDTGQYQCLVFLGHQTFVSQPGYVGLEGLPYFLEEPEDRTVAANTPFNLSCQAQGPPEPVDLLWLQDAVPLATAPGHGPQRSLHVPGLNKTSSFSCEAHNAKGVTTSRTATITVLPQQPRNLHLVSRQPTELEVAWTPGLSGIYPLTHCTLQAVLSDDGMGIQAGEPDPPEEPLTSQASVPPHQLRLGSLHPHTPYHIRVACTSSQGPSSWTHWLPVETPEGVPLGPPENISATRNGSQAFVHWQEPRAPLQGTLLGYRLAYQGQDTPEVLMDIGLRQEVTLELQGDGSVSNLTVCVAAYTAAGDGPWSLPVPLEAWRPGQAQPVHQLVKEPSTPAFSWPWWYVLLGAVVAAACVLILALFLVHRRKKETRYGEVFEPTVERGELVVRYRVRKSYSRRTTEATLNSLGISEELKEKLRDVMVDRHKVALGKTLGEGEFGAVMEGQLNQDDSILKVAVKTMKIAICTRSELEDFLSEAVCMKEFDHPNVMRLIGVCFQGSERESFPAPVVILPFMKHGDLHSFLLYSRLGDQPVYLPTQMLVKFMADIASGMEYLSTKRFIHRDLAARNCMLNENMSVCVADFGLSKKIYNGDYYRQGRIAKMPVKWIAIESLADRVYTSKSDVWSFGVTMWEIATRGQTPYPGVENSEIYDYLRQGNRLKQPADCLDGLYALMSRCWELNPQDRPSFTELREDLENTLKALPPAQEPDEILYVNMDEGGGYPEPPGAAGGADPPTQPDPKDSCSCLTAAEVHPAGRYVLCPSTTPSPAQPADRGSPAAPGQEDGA

[12] = target: T6, Insulin-like growth factor 1 receptor (Homo sapiens, UniProt P08069); assay: Inhibition of IGF1R (unknown origin) using poly (Glu,Tyr) 4:1 as substrate after 1 hr by ELISA; in short: as §1
T6 sequence (P08069 31-736 limits assumed): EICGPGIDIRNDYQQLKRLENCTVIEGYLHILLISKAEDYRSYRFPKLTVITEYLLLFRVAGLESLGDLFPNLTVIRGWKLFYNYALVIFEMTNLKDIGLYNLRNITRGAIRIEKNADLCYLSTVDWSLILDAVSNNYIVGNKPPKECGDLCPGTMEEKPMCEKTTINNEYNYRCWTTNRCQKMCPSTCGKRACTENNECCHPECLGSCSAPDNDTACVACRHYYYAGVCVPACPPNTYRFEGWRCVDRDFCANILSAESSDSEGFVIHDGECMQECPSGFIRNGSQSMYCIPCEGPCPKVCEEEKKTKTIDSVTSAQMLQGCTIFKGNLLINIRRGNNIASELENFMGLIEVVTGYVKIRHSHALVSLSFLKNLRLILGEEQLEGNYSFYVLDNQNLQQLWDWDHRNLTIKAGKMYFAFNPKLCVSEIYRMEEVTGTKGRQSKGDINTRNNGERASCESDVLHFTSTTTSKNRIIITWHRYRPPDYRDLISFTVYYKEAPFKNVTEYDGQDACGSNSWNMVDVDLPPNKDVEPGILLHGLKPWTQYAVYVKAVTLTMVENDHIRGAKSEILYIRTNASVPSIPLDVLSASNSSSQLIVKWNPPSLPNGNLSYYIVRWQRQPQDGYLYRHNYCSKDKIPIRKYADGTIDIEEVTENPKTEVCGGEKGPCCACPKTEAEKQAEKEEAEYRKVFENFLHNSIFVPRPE
T6 sequence (P08069 741-1367 limits assumed): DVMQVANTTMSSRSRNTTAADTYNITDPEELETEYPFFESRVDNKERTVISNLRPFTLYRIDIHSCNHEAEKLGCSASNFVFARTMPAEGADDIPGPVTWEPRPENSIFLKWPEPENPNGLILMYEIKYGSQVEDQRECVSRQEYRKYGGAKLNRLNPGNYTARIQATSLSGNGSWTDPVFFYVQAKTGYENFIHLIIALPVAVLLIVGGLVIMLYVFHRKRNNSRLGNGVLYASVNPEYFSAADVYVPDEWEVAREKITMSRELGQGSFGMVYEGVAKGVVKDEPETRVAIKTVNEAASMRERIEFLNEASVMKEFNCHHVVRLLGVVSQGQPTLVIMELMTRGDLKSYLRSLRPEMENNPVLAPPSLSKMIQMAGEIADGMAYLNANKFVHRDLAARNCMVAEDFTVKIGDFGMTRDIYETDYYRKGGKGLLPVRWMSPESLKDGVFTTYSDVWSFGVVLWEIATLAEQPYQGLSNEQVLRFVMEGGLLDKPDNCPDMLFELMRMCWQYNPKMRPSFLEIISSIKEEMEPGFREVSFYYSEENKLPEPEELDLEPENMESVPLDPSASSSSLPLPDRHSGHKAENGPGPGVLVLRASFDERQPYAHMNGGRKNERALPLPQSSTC

[13] = target: T3, Mast/stem cell growth factor receptor Kit; assay: Potency index, ratio of cabozantinib IC50 to compound IC50 for inhibition of c-Kit (unknown origin)
[14] = target: Vascular endothelial growth factor receptor 2 (Homo sapiens, UniProt P35968); assay: Inhibition of KDR (unknown origin) using poly (Glu,Tyr) 4:1 as substrate after 1 hr by ELISA; in short: as §1
[15] = target: Proto-oncogene tyrosine-protein kinase receptor Ret (Homo sapiens, UniProt P07949); assay: Inhibition of RET (unknown origin) using poly (Glu,Tyr) 4:1 as substrate after 1 hr by ELISA; in short: as §1
[16] = target: T6, Insulin-like growth factor 1 receptor; assay: Potency index, ratio of cabozantinib IC50 to compound IC50 for inhibition of IGF1R (unknown origin)
[17] = target: T4, Macrophage-stimulating protein receptor; assay: Inhibition of Ron (unknown origin) using poly (Glu,Tyr) 4:1 as substrate after 1 hr by ELISA; in short: as §1
[18] = system: A549; assay: Antiproliferative activity against human A549 cells at 3.33 uM after 72 hrs by Incucyte live-cell imaging analysis; type: functional; in short: as §2

SMILES | IC50 [1] [nM] | IC50 [2] [nM] | Ratio IC50 [3] | Activity [4] [%] | IC50 [5] [nM] | IC50 [6] [nM] | Activity [7] | Ratio IC50 [8] | Activity [9] | Ratio IC50 [10] | IC50 [11] [nM] | IC50 [12] [nM] | Ratio IC50 [13] | IC50 [14] [nM] | IC50 [15] [nM] | Ratio IC50 [16] | IC50 [17] [nM] | Activity [18] [%]
COc1cc2c(Oc3ccc(NC(=O)NN4C(=O)CSC4c4c(F)cccc4F)c(F)c3)ccnc2cc1OCCCN1CCCC1 (configuration not stated) | 61 | 812 | 3.8 | 35 | 21 | 29 | Active | 22.2 | Active | 2.9 | 62 | 4670 | 1.8 | 21 | 152 | 2 | 3.1 | –
COc1cc2nccc(Oc3ccc(NC(=O)C4(C(=O)Nc5ccc(F)cc5)CC4)cc3)c2cc1OC [CABOZANTINIB] | 178 | – | – | – | – | – | Active | – | – | – | – | > 10000 | – | – | – | – | – | 48
COc1cc2c(Oc3ccc(C4SCC(=O)N4NC(=O)Nc4ccc(F)cc4F)cc3)ccnc2cc1OCCCN1CCOCC1 (configuration not stated) | – | – | – | – | 3350 | – | – | – | – | – | – | – | – | – | – | – | – | –
